# This sample holds only a part of the variants without activity.
# B1: tRNA (parent)
# chain: GUUCCGUUGGCGUAAUGGUAACGCGUCUCCCUCCUAAGGAGAAGACUGCGGGUUCGAGUCCCGUACGGAACG
# Variants of: B1
# Assay: yeast fitness relative to wild type (ratio to wild type); higher = fitter; tRNA-Arg(CCU), competitive growth, 37 C, YPD
# Method in brief: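 Changes in genotype frequencies gave Darwinian fitness relative to wild type. Frequencies were read by 100-nucleotide paired-end sequencing of gene amplicons before and after pooled Saccharomyces cerevisiae strains, carrying tRNA-Arg(CCU) gene variants at the native locus, were competed in YPD at 37°C for 24 hours in six replicates. A genotype was kept only with ≥ 100 starting reads, and estimates < 0.5 were set to 0.5.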
row,Variant,yeast fitness
1,GUUCCGUUGGCGUAAUGGUGACGCGUCUCCCUCCUAGGGAGAAAACUGCGGGUUCGAGUCCCGUUCGGAACG,≤ 0.5
2,GUUCCGUUGGCGUAAUGGUGACGCGUUGCCCUCCUAAGGAGAAGACUGCGGGUUCGAGUCCCGUACGAAACG,≤ 0.5
3,GUUCCGUUGGCGUAAUGGUGACGCGUCUCACUCCUAAGGAGAAGACUGCGGGUUCGAGUCCCGUACGGCACG,0.752
4,GUUCCGUUGGCGUAAUGGUGACGCGUCUGCCUCCUAAGGAGAAGACUGCGGGUUCGAGUCCCGUACGGAACG,0.609
5,GUUCCGUUGGCGUAAUGGUGACGUGUCUCCCUCCUAAGGAGAAGAUUGCGGGUUCGAGUCCCGUACGGAACG,0.733
6,GUUCCGUUGGCGUAAUGGUGACGCGUCUCCCUCCUAAGGAGAAGCCUGCGGGUUCGAGUCCCGUACGGACCG,0.789
7,GUUCCGUUGGCGUAAUGGUGACGCGUCUCACUCCUAAGGAGAAGACUACGGGUUCGAGUCCCGCACGGAACG,≤ 0.5
8,GUUCCGUUGGCGUAAUGGUGACGCGUCUCCCUCCUAAGGAGCAGACUGCGGGUUCGAGUCCCGUACGGAACG,1.05
9,GUUCCGUUGGCGUAAUGGUGACGCGUCUCCCUCCUAAGGAGGAGACUGCGGGUUCGAGUCCCGUACGGAACG,0.969
10,GUUCCGUUGGCGUAAUGGUGACGCGUCUCCCUCCUAAGGCGUCGACUGCAGGUUCGAGUCCCGUACGGAACG,≤ 0.5
11,GUUCCGUUGGCGUAAUGGUGACGCGUCUCGCUCCUAAAGAGAAGACUGCGGGUUCGAGUCCCGUACGGAACG,≤ 0.5
12,GUUCCGUUGGCGUAAUGGUGACGCGUUUCCCUCCUAUGGAGAAGACUGCGGGUUCGAGUCCCGUACGGAACG,≤ 0.5
13,GUUCCGUUGGCGUAAUGGUGACGCGUCUCCCUCCUAAGGCGUCGACUACGGGUUCGAGUCCCGUACGGAACG,0.562
14,GUUCCGUUGGCGUAAUGGUGACGUGUCUCCAUCCUAAGGAGAAGACUGCGGGUUCGAGUCCCGUACGCAACG,≤ 0.5
15,GUUCCGUUGGCGUAAUGGUGAGGCGUCUCCCUCCUAAGGAGAAGACUGCGGGUUCGAGUCCCGUACGGAACG,0.952
16,GUUCCGUUGGCGUAAUGGUGACGCGUAUCCAUCCUAAGGAGAAGACUGCGGGUUCGAGUCUCGUACGGAACG,≤ 0.5
17,GUUCCGUUGGCGUAAUGGUGACGCGUCUCCCUCCUAAGGAGAGGACUGCGGGUUCGAGUCCCGUUCGGAACG,0.596
18,GUUCCGUUGGCGUAAUGGUGACGUGUCUCCCUCCUAAGGAGAAGACUGCGGAUUCGGGUCCCGUAUGGAACG,≤ 0.5
19,GUUCCGUUGGCGUAAUGGUGACGCGUCUCCCUCCUAAGGAGACGACUGCGGGUUCAUGUCCCGUACGGAACG,≤ 0.5
20,GUUCCGUUGGCGUAAUGGUGACGCGUCUACCUCCUAAGGAGAAGACUGCGGGUUCGAGUCCCGUCCGGAACG,0.544
21,GUUCCGUUGGCGUAAUGGUGAUGCGUCUCCCUCCUAAGGAGAAGACUGCGGGUUCGAGUCCCGUACUGAACG,0.559
22,GUUCCGUUGGCGUAAUGGUGACGCGUCUCAUUCCUAAGGAGAAGCCUGCGGGUUGGAGUCCCGUACGGAACG,≤ 0.5
23,GUUCCGUUGGCGUAAUGGUGACGCGUCUCCCUCCUAAGGCGUCGACUACGGGUUCGAGUCCCGUAUGGAACG,0.532
24,GUUCCGUUGGCGUAAUGGUGAAGCGUCUCCCUCCUACGGAGAAGACUGCGGGUUCGAGUCCCGUGCGGAACG,≤ 0.5
25,GUUCCGUUGGCGUAAUGGUGACGAGUUUCCCUCCUAAGGAGAAGACUGCGGGUUCGAGUCCCGUACGGAACG,0.609

row,Variant,yeast fitness
1,GUUCCGUUGGCGUAAUGGUGACGCGUCUCCCUCCUAAGGAGCAGCCUGCGGGUUCGAGUCCCGUACCGAACG,≤ 0.5
2,GUUCCGUUGGCGUAAUGGUGACGGGUCUCCCUACUUAGGAGAAGACUGCGGGUUCGAGUCCCGUACGGAACG,≤ 0.5
3,GUUCCGUUGGCGUAAUGGUGACGUGUCUCCCUUCUAAGGAGACGACUGCGGGUUAGAGCCCCGUACGGAACG,0.539
4,GUUCCGUUGGCGUAAUGGUGACGCGUCUCCGUCCUAAGGAGAAGACUGCGGGUUCGAGUGCCCUACGGAACG,≤ 0.5
5,GUUCCGUUGGCGUAAUGGUGAAGCGUCUCCCUCCUAAGGAGGAGACUGCGGGUUCGAGUCCCGUACGGAACG,0.557
6,GUUCCGUUGGCGUAAUGGUGACGCGUCUCCCUCCUAUGGAGAAGACUGCGGGUUCGAGUCCCGUACGGAACG,0.795
7,GUUCCGUUGGCGUAAUGGUGACGCGUCUCCCUCCUAAGGAGAAGACUGCGGGUUCGAGUCCCGUGCGGAACG,0.986
8,GUUCCGUUGGCGUAAUGGUGACGGGUUUCCCUCCUAAGGAGAAGACUGCGGGUUCGAGUCCAGUAAGGAACG,≤ 0.5
9,GUUCCGUUGGCGUAAUGGUGACGCGUUUCCCUCCUAAGGAGAAGACUGCGGGUUCGAGUCCCGUAUGGAACG,0.689
10,GUUCCGUUGGCGUAAUGGUGACGGGUCUCGCUCCUAAGGAGAAGACUGCGGGUUCGAGUCCCGUACGGAACG,≤ 0.5
11,GUUCCGUUGGCGUAAUGGUGACGCGUCUCCCUCCUAAGGAGACGACUGCGGGUUCGUGUCCCGUACGGAACG,0.538
12,GUUCCGUUGGCGUAAUGGUGAGGCGUGUCUGUCCUAAGGAGAAGACUGCGCGUUCGAGUCCCAUGCGGAACG,≤ 0.5
13,GUUCCGUUGGCGUAAUGGUGACGCGUCUCCCUCCUAAGGAGACGACUGCGGGUUCGAGUCCCGUACGGAACG,1.09
14,GUUCCGUUGGCGUAAUGGUGACGCGUCUCCCUCCUAAGGAGAGGACUGCGGGUUCGAGUCCCGUACGGAACG,1.07
15,GUUCCGUUGGCGUAAUGGUGACGCGUCUACCUCGUAAGGAGCAGACUGGGGGUUCGAGUCCCGUACGAAACG,≤ 0.5
16,GUUCCGUUGGCGUAAUGGUGACGCGUCUCCCUCCUAAGGAGAAGACUGCGGGUUCGAGUCCCGUGCGGACCG,0.694
17,GUUCCGUUGGCGUAAUGGUGACGCGUGUCCCUCCUAAGGAGCAGACUGCGGGUUAGAGUCCCGUACGGAACG,≤ 0.5
18,GUUCCGUUGGCGUAAUGGUGACGCGUCUCCCUCCUAAGGAGAAGCCUGCAGGUGCGAGUCCCGUACGGAACG,≤ 0.5
19,GUUCCGUUGGCGUAAUGGUGACGCGUGUCCCUCCUAAGGAGAAGACGGCGGGUUCGAGUCCUGUUCGGAACG,≤ 0.5
20,GUUCCGUUGGCGUAAUGGUGACGCGUCUCCCUCCUAAGGAGAGGACGGCGGGUUCGAGUCCCGUACCGAACG,≤ 0.5
21,GUUCCGUUGGCGUAAUGGUGACGUGUCUCCCUCCUAAGGAGAAGACUGGAGGUUCGAGUCCCGUACGGAACG,≤ 0.5
22,GUUCCGUUGGCGUAAUGGUGACGCGUCUCCCUCCUAAGGAGAAGACUGCGGGUUCGCGUCCUGUACGGAACG,≤ 0.5
23,GUUCCGUUGGCGUAAUGGUGAGGCGUGUCUGUCCUAAGGAGAAGACUGCGCGUUCGAGUCGCGUACGGAACG,≤ 0.5
24,GUUCCGUUGGCGUAAUGGUGACGCGUCUCCCUCCUAAGGGGAAGACUGCCGGUUCGAGUCCCGUGUGGAACG,≤ 0.5
25,GUUCCGUUGGCGUAAUGGUGACGCGUCUCCCUCCUAAGGGGAAAAGUGCGGGUUCGAGUCCCGUACGGAACG,≤ 0.5

row,Variant,yeast fitness
1,GUUCCGUUGGCGUAAUGGUGACGCGUCUCCCUCCUAAGGAGAAGCCUGCGGGUUCGAGUCCCGUACGGUACG,0.729
2,GUUCCGUUGGCGUAAUGGUGACGCGUCUUCCUCCUAAGGAGAAGACUCCGGAUUCGAGUCCCGUACGGAACG,≤ 0.5
3,GUUCCGUUGGCGUAAUGGUGACGGGUUUCCCUCCUAAGGCGAAGACUGCGGGUUCGAGUCCCGUACGGAACG,0.532
4,GUUCCGUUGGCGUAAUGGUGACGCGUCUCCGUCCUAAGGAGAAGACUGCGGGUUCGAGUCGCGUAUGGUACG,0.545
5,GUUCCGUUGGCGUAAUGGUGACGCGUCUCCGUCCUAAGGAGAAGACUGCGGGUUCGAGUCCCGUACGGAGCG,0.715
6,GUUCCGUUGGCGUAAUGGUGACGCGUCUCCCUCCUAAGGGGAAGACUGCGGGUUCGAGUCCCGUACGGAACG,0.888
7,GUUCCGUUGGCGUAAUGGUGACGAGUAUCCCUCCUAAGGAGAAGACUGCGGGUUCGAGUCCCGUACGGCACG,0.591
8,GUUCCGUUGGCGUAAUGGUGAUGCGUCUCCCUCCUAAGGAGAAGACUGCGGGAUCGAGUCCCGUACGGAACG,≤ 0.5
9,GUUCCGUUGGCGUAAUGGUGAGGCGUGUCUGUCCUAAGGAGAAGACUGCGCGUUCGAGUCACGUACGGCACG,≤ 0.5
10,GUUCCGUUGGCGUAAUGGUGACGCGUGUCCCUCCGAAGGAGAAGACUGCGGGUUCGAGUCCCGUACGGAACG,≤ 0.5
11,GUUCCGUUGGCGUAAUGGUGAUGCGUCUCCCUCCUAAGGAGAGGACUGCGGGUUCGAGUCCCGUACGGAACG,0.624
12,GUUCCGUUGGCGUAAUGGUGACGUGUCUCCCUCCUAAGGAGAAGACUGCGGGUUCGAGUCCCGUACGCAACG,0.573
13,GUUCCGUUGGCGUAAUGGUGACGAGUCUCCCUCCUAAGGAGAAGCCUGCGGGUUCGAGUCCCGUACGGAACG,≤ 0.5
14,GUUCCGUUGGCGUAAUGGUGACGCGUCUCUCUCCUAAGGAGAAGGCUGCGGGUUCGAGUCCCGUACGGAACG,0.524
15,GUUCCGUUGGCGUAAUGGUGACGCGUUUCCCUCCUAAGGAGAAGACUGUGGGUUCGGGUCCCGUACGGAACG,≤ 0.5
16,GUUCCGUUGGCGUAAUGGUGACGCGUCUCCCUCCUAAGGAGAUGACUACGGGUUCGAGUCCCGUACGGAACG,0.73
17,GUUCCGUUGGCGUAAUGGUGACGCGUCUCCGUCCUAAGGAGAAGACUGCGGGUUCGAGUCUCGUACGGAACG,0.659
18,GUUCCGUUGGCGUAAUGGUGACGCGUCUCCAUCCUAAGGAGAAGACUGCGGGUUCGAGUCCCGUACGAAACG,0.575
19,GUUCCGUUGGCGUAAUGGUGACGCGUGUCCCUCCUGAGGAGAAGACUGCGGGUUCGAGUCCCGUACGGAACG,0.504
20,GUUCCGUUGGCGUAAUGGUGACGAGUCUGCCUCCUAUGAAGAAGACCGCGGGUUCGAGUCCCGUACGGAACG,≤ 0.5
21,GUUCCGUUGGCGUAAUGGUGACGCGUCUCCCUCCUAAGGAGGAGACUGCGGGUUCGAAUCCCGUACGGAACG,0.806
22,GUUCCGUUGGCGUAAUGGUGAUGCGUCUCCCUCCUAUGGACAAGAAUGCGGGUUCGAGUCCCGUACGGAACG,≤ 0.5
23,GUUCCGUUGGCGUAAUGGUGACGCGUAUCCCUCCUAAGGGGAAGAGUGCGGGUUCGAGUCCGGUACGGAACG,≤ 0.5
24,GUUCCGUUGGCGUAAUGGUGACGCGUCUCCCUCCUAUGGAGAAGACUGCGGGUUCGAGUCCAGUACGGAACG,≤ 0.5
25,GUUCCGUUGGCGUAAUGGUGACGCGUCUCCCUCCUAAGGGGAAGACUGCGGGUUCGUGUCCCGUGCGGAACG,≤ 0.5

# Reference: the RNAGym collection of RNA variant scans (doi:10.1126/science.aae0568)
